Data published in ChEMBL document CHEMBL1123370, “Design and synthesis of conformationally constrained somatostatin analogues with high potency and specificity for mu opioid receptors” (J Med Chem, 1986).

Key:
[1] = biological target: Mu-type opioid receptor (Rattus norvegicus, UniProt P33535); experiment: Inhibition of binding of [3H]-naloxone to Opioid receptor mu 1 of rat brain membranes; type: cell membranes, Membrane
Method in brief: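 The [3H]naloxone (1 nM) displacement used washed Sprague-Dawley rat brain membranes in 50 mM Tris-HCl pH 7.4 containing MgCl2 5 mM, BSA and bacitracin. Incubation ran 120 min at 25 °C across ≥10 analogue concentrations. Binding was terminated by filtration through GF/B filters soaked in 0.1% polyethylenimine. IC50 is mean ± SD of at least three duplicate runs.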

[2] = biological target: Delta-type opioid receptor (Rattus norvegicus, UniProt P33533); experiment: Inhibition of [3H]-DPDPE binding to Opioid receptor delta 1 of rat brain membranes; type: cell membranes, Membrane
Delta-type opioid receptor, sequence (P33533 whole entry): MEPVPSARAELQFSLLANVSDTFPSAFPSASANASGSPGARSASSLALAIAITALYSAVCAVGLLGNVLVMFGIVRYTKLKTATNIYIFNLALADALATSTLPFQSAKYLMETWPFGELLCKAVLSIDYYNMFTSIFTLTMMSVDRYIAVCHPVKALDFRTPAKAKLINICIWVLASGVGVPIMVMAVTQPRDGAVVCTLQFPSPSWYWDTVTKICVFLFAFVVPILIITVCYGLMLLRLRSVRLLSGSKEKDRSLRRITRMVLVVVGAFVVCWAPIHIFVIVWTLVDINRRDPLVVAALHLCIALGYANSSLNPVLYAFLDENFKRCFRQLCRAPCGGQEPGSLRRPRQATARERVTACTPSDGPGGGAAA
Method in brief: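 Rat brain membranes were prepared as a sucrose homogenate, spun at 1000g, and washed twice in 50 mM Tris-HCl pH 7.4 with 5 mM MgCl2, BSA 2 mg/mL and bacitracin 20 µg/mL. They were incubated with [3H]DPDPE and at least 10 freshly prepared peptide concentrations for 180 min at 25 °C. Bound ligand was separated by rapid filtration on PEI-pretreated GF/B filters.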

[3] = organism: Rattus norvegicus; experiment: Compound was evaluated for the inhibition of binding of [125I]CGP23996 to rat brain membranes; set-up: species or system Membrane
Method in brief: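 Whole brains from adult Sprague-Dawley rats (150–200 g) were homogenized 10% w/v in 0.32 M sucrose, spun at 1000g for 10 min, and resuspended in 50 mM Tris-HCl pH 7.4 with 5 mM MgCl2, BSA 2 mg/mL and bacitracin 20 µg/mL (done twice). Membranes were incubated with 0.2 nM [125I]CGP23,996 and ≥10 analogue concentrations for 120 min at 25 °C. Filtration was through 0.1% PEI-treated GF/B filters.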

[4] = biological target: Opioid receptors; mu & delta (Rattus norvegicus) (UniProt P33533+P33535); experiment: Ratio of receptor binding inhibitory concentrations against mu and delta opioid receptors from rat brain as IC50 (vs [3H]-DPDPE) / IC50 (vs [3H]naloxone)
Opioid receptors; mu & delta (Rattus norvegicus), sequence (P33533 whole entry, looked up): as the sequence (P33533 whole entry) above
Opioid receptors; mu & delta (Rattus norvegicus), sequence (P33535 whole entry, looked up): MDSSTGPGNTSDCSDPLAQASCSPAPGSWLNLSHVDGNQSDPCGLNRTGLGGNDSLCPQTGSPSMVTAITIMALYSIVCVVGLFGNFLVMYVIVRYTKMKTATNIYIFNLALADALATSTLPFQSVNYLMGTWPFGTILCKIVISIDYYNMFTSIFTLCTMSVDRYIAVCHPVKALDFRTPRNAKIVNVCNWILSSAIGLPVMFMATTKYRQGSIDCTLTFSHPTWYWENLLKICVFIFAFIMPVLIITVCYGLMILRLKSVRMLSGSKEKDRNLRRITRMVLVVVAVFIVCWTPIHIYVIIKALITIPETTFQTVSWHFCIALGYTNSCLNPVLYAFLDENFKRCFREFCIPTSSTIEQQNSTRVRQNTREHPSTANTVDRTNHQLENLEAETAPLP
Method in brief: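 The ratio is IC50 against [3H]DPDPE (rat brain membranes, 180 min, 25 °C) divided by IC50 against 1 nM [3H]naloxone (120 min, 25 °C). Both assays used Tris-HCl pH 7.4 buffer with MgCl2, BSA and bacitracin, and filtration on PEI-treated GF/B filters.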

[5] = Ratio of receptor binding inhibitory concentrations against somatostatin receptors and mu opioid receptors from rat brain […] / IC50(vs [3H]naloxone)

Mu-type opioid receptor, sequence (P33535 whole entry): as the sequence (P33535 whole entry, looked up) above

## C[C@@H](O)[C@H](NC(=O)[C@H]1NC(=O)[C@H]([C@@H](C)O)NC(=O)[C@H](CCCCN)NC(=O)[C@@H](Cc2c[nH]c3ccccc23)NC(=O)[C@H](Cc2ccc(O)cc2)NC(=O)[C@@H](NC(=O)[C@H](N)c2ccccc2)CSSC1(C)C)C(N)=O
[1]
  IC50: 350 nM
[2]
  IC50: 2800 nM
[3]
  IC50: 2300 nM

## C[C@@H](O)[C@H](NC(=O)[C@@H]1NC(=O)CNC(=O)[C@H](CCCCN)NC(=O)[C@@H](Cc2c[nH]c3ccccc23)NC(=O)[C@H](Cc2ccc(O)cc2)NC(=O)[C@@H](NC(=O)[C@H](N)Cc2ccccc2)CSSC1(C)C)C(N)=O
[4]
  Ratio: 110
[5]
  Ratio: 25

## C[C@@H](O)[C@H](NC(=O)[C@H]1CSSC(C)(C)[C@H](NC(=O)[C@H](N)c2ccccc2)C(=O)N[C@@H](Cc2ccccc2)C(=O)N[C@H](Cc2c[nH]c3ccccc23)C(=O)N[C@@H](CCCCN)C(=O)N[C@H]([C@@H](C)O)C(=O)N1)C(=O)O
[4]
  Ratio: 15
[5]
  Ratio: 0.45

## C[C@H](N)C(=O)NCC(=O)N[C@H]1CSSC[C@@H](C(=O)O)NC(=O)[C@H](CO)NC(=O)[C@H]([C@@H](C)O)NC(=O)[C@H](Cc2ccccc2)NC(=O)[C@H]([C@@H](C)O)NC(=O)[C@H](CCCCN)NC(=O)[C@H](Cc2c[nH]c3ccccc23)NC(=O)[C@H](Cc2ccccc2)NC(=O)[C@H](Cc2ccccc2)NC(=O)[C@H](CC(N)=O)NC(=O)[C@H](CCCCN)NC1=O
[5]
  Ratio: 0.0003

## C[C@@H](O)[C@H](NC(=O)[C@H]1NC(=O)[C@H]([C@@H](C)O)NC(=O)[C@H](CCCCN)NC(=O)[C@H](Cc2c[nH]c3ccccc23)NC(=O)[C@H](Cc2ccc(O)cc2)NC(=O)[C@@H](NC(=O)[C@H](N)Cc2ccccc2)CSSC1(C)C)C(N)=O
[1]
  IC50: 1350 nM
[2]
  IC50: > 70000 nM
[3]
  IC50: 740 nM

## CCCC[C@@H]1NC(=O)[C@@H](Cc2c[nH]c3ccccc23)NC(=O)[C@H](Cc2ccc(O)cc2)NC(=O)[C@@H](NC(=O)[C@H](N)Cc2ccccc2)CSSC(C)(C)[C@@H](C(=O)N[C@H](C(N)=O)[C@@H](C)O)NC(=O)[C@H]([C@@H](C)O)NC1=O
[1]
  IC50: 9.6 nM
[2]
  IC50: 5600 nM

## C[C@@H](O)[C@H](NC(=O)[C@@H]1NC(=O)[C@@H]([C@@H](C)O)NC(=O)[C@H](CCCCN)NC(=O)[C@H](Cc2c[nH]c3ccccc23)NC(=O)[C@H](Cc2ccc(O)cc2)NC(=O)[C@@H](NC(=O)[C@H](N)Cc2ccccc2)CSSC1(C)C)C(N)=O
[4]
  Ratio: > 52
[5]
  Ratio: 0.55

## C[C@@H](O)[C@H](NC(=O)[C@@H]1CSSC(C)(C)[C@H](NC(=O)[C@H](N)c2ccccc2)C(=O)N[C@@H](Cc2ccccc2)C(=O)N[C@H](Cc2c[nH]c3ccccc23)C(=O)N[C@@H](CCCCN)C(=O)N[C@@H]([C@@H](C)O)C(=O)N1)C(=O)O
[1]
  IC50: 2100 nM
[2]
  IC50: 32000 nM
[3]
  IC50: 947 nM

## C[C@@H](O)[C@H](NC(=O)[C@H]1CSSC[C@H](NC(=O)[C@H](N)Cc2ccc(O)cc2)C(=O)N[C@@H](Cc2ccc(O)cc2)C(=O)N[C@H](Cc2c[nH]c3ccccc23)C(=O)N[C@@H](CCCCN)C(=O)N[C@H]([C@@H](C)O)C(=O)N1)C(=O)O
[4]
  Ratio: 3
[5]
  Ratio: 2

## CC(C)[C@@H]1NC(=O)[C@H](CCCCN)NC(=O)[C@@H](Cc2c[nH]c3ccccc23)NC(=O)[C@H](Cc2ccc(O)cc2)NC(=O)[C@@H](NC(=O)[C@H](N)Cc2ccccc2)CSSC(C)(C)[C@@H](C(=O)NC(C(N)=O)[C@@H](C)O)NC1=O (stereo in doubt)
[1]
  IC50: 5.5 nM
[2]
  IC50: 2000 nM

## C[C@@H](O)[C@H](NC(=O)[C@@H]1NC(=O)[C@@H]([C@@H](C)O)NC(=O)[C@H](CCCCN)NC(=O)[C@@H](Cc2c[nH]c3ccccc23)NC(=O)[C@H](Cc2ccc(O)cc2)NC(=O)[C@@H](NC(=O)[C@H](N)Cc2ccccc2)CSSC1(C)C)C(N)=O
[4]
  Ratio: 2250
[5]
  Ratio: 187

## CC(C)[C@H]1NC(=O)[C@H](CCCCN)NC(=O)[C@@H]([C@@H](C)O)NC(=O)[C@H](Cc2ccc(O)cc2)NC(=O)[C@@H](NC(=O)[C@H](N)Cc2ccccc2)CSSC(C)(C)[C@H](C(=O)N[C@H](C(N)=O)[C@@H](C)O)NC1=O
[4]
  Ratio: 360

## C[C@@H](O)[C@H](NC(=O)[C@H]1NC(=O)[C@H]([C@@H](C)O)NC(=O)[C@H](CCCN)NC(=O)[C@@H](Cc2c[nH]c3ccccc23)NC(=O)[C@H](Cc2ccc(O)cc2)NC(=O)[C@@H](NC(=O)[C@H](N)Cc2ccccc2)CSSC1(C)C)C(N)=O
[2]
  IC50: 13500 nM
[3]
  IC50: 24300 nM

## CCCC[C@@H]1NC(=O)[C@@H](Cc2c[nH]c3ccccc23)NC(=O)[C@H](Cc2ccc(O)cc2)NC(=O)[C@@H](NC(=O)[C@H](N)Cc2ccccc2)CSSC(C)(C)[C@H](C(=O)N[C@H](C(N)=O)[C@@H](C)O)NC(=O)[C@@H]([C@@H](C)O)NC1=O
[4]
  Ratio: 580

## C[C@@H](O)[C@H](NC(=O)[C@@H]1NC(=O)[C@@H]([C@@H](C)O)NC(=O)[C@H](CCCN=C(N)N)NC(=O)[C@@H](Cc2c[nH]c3ccccc23)NC(=O)[C@H](Cc2ccc(O)cc2)NC(=O)[C@@H](NC(=O)[C@H](N)Cc2ccccc2)CSSC1(C)C)C(N)=O
[4]
  Ratio: 1300
[5]
  Ratio: 4090

## C[C@@H](O)[C@H](NC(=O)[C@@H]1CSSC[C@H](NC(=O)[C@H](N)Cc2ccc(O)cc2)C(=O)N[C@@H](Cc2ccc(O)cc2)C(=O)N[C@H](Cc2c[nH]c3ccccc23)C(=O)N[C@@H](CCCCN)C(=O)N[C@@H]([C@@H](C)O)C(=O)N1)C(=O)O
[1]
  IC50: 9100 nM
[2]
  IC50: 27500 nM
[3]
  IC50: 18500 nM

## C[C@@H](O)[C@H](NC(=O)[C@H]1NC(=O)[C@H]([C@@H](C)O)NC(=O)[C@H](CCCCN)NC(=O)[C@@H](Cc2c[nH]c3ccccc23)NC(=O)[C@H](Cc2ccc(O)cc2)NC(=O)[C@@H](NC(=O)[C@H](N)Cc2ccccc2)CSSC1(C)C)C(N)=O
[1]
  IC50: 3.7 nM
[2]
  IC50: 8400 nM
[3]
  IC50: 690 nM

## C[C@@H](O)[C@H](NC(=O)[C@H]1NC(=O)CNC(=O)[C@H](CCCCN)NC(=O)[C@@H](Cc2c[nH]c3ccccc23)NC(=O)[C@H](Cc2ccc(O)cc2)NC(=O)[C@@H](NC(=O)[C@H](N)Cc2ccccc2)CSSC1(C)C)C(N)=O
[1]
  IC50: 539 nM
[2]
  IC50: 58000 nM
[3]
  IC50: 13300 nM

## C[C@@H](O)[C@H](NC(=O)[C@@H]1NC(=O)[C@@H]([C@@H](C)O)NC(=O)[C@H](CCCCN)NC(=O)[C@@H](Cc2c[nH]c3ccccc23)NC(=O)[C@H](Cc2ccc(O)cc2)NC(=O)[C@@H](NC(=O)[C@H](N)c2ccccc2)CSSC1(C)C)C(N)=O
[4]
  Ratio: 8
[5]
  Ratio: 6.6

## C[C@@H](O)[C@H](NC(=O)[C@H]1NC(=O)[C@H]([C@@H](C)O)NC(=O)[C@H](CCCN=C(N)N)NC(=O)[C@@H](Cc2c[nH]c3ccccc23)NC(=O)[C@H](Cc2ccc(O)cc2)NC(=O)[C@@H](NC(=O)[C@H](N)Cc2ccccc2)CSSC1(C)C)C(N)=O
[1]
  IC50: 3.5 nM
[2]
  IC50: 4500 nM
[3]
  IC50: 14300 nM
